Active and inactive are the calls of the source. The rule behind the calls is not given here.
Tests used:
[1] = biological target: T1, Poly [ADP-ribose] polymerase 1 (Homo sapiens, UniProt P09874); experiment: Inhibition of human PARP1 by scintillation proximity assay
[2] = biological target: T1, Poly [ADP-ribose] polymerase 1; experiment: Inhibition of PARP1 in human HeLa cells assessed as inhibition of hydrogen peroxide-induced poly(ADP-ribosyl)ation; assay type: cell-based
[3] = AUC in rat at 3 mg/kg, po; assay type: ADME, organism-based; parameters: dose 3 mg/kg, route oral; conditions: plasma
Outline: (§1)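 Rats received the compound both intravenously and orally, each at 3 mg/kg. Reported PK parameters are half-life (h), volume of distribution (L/kg), clearance (ml/min/kg), oral bioavailability (%F) and oral AUC (μM h).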

[4] = biological target: T2, Poly [ADP-ribose] polymerase 2 (Homo sapiens, UniProt Q9UGN5); experiment: Inhibition of PARP2
[5] = Inhibition of Cytochrome P450 at 10 uM; assay type: ADME
[6] = Intrinsic clearance in rat liver microsomes; assay type: ADME, Microsome
Rattus norvegicus = experiment: Volume of distribution in rat at 3 mg/kg, iv and po; assay type: ADME, organism-based; parameters: dose 3 mg/kg, route oral; conditions: in vivo; outline: as §1
[7] = Oral bioavailability in rat at 3 mg/kg; assay type: ADME, organism-based; conditions: in vivo; outline: as §1
[8] = Half life in rat at 3 mg/kg, iv and po; assay type: ADME, organism-based; parameters: dose 3 mg/kg, route oral; conditions: in vivo; outline: as §1
[9] = biological target: Protein mono-ADP-ribosyltransferase PARP4 (Homo sapiens, UniProt Q9UKK3); experiment: Inhibition of VPARP
[10] = biological target: T3, Protein mono-ADP-ribosyltransferase PARP3 (Homo sapiens, UniProt Q9Y6F1); experiment: Inhibition of PARP3
T3 sequence (Q9Y6F1 whole entry): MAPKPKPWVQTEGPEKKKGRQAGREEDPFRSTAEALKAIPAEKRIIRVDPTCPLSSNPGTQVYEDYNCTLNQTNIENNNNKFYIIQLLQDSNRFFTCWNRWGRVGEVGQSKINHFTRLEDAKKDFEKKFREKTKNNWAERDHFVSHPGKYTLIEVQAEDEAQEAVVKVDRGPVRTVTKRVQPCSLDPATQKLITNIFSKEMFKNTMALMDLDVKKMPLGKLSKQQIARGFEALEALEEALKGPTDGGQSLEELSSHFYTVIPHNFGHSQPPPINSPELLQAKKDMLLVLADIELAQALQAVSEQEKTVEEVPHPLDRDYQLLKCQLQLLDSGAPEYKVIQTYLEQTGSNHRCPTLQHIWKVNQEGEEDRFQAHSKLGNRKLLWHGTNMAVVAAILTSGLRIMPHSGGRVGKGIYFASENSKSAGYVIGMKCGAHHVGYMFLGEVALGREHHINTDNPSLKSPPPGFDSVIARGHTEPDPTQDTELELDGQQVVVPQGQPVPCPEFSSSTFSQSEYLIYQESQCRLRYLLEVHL

[11] = biological target: Voltage-gated inwardly rectifying potassium channel KCNH2 (Homo sapiens, UniProt Q12809); experiment: Binding affinity to potassium channel IKr at 10 uM
[12] = biological target: T4, Poly [ADP-ribose] polymerase tankyrase-1 (Homo sapiens, UniProt O95271); experiment: Inhibition of Tankyrase 1
T4 sequence (O95271 whole entry): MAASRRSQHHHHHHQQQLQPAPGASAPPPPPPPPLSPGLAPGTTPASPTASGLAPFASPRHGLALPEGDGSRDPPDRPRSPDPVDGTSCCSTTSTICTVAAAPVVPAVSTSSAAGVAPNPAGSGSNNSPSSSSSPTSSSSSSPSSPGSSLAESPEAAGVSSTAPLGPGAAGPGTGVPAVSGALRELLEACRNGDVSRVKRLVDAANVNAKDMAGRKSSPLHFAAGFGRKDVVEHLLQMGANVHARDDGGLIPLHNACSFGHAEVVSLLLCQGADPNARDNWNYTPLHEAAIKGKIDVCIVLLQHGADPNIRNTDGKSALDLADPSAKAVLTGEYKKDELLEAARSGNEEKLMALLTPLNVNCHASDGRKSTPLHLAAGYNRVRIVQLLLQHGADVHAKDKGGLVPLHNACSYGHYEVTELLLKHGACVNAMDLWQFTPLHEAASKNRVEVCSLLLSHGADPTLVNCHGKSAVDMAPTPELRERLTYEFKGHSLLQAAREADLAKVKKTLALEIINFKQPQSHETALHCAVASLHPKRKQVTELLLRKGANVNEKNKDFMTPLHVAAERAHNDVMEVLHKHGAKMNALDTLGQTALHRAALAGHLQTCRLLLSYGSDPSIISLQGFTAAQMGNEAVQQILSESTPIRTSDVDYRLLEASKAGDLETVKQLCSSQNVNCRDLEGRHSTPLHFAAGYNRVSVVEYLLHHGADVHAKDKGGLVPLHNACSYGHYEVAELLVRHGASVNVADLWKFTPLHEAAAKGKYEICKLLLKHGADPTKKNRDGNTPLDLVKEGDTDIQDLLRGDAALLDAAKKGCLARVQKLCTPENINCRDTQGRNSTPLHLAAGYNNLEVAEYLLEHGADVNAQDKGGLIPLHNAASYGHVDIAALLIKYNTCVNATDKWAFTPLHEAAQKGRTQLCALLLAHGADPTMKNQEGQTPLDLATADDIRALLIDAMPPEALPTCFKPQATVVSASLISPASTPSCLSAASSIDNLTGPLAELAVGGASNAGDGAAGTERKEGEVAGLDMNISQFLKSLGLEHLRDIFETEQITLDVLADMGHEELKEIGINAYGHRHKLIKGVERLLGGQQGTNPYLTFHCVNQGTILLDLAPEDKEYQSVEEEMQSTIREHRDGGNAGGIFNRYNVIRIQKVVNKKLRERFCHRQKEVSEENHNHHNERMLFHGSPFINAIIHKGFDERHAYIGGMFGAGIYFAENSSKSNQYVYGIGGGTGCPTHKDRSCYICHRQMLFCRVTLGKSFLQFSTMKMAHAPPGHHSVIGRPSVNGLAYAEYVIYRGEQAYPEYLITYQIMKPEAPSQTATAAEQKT

[13] = biological target: T2, Poly [ADP-ribose] polymerase 2; experiment: Inhibition of PARP2 at 1 uM
[14] = biological target: T1, Poly [ADP-ribose] polymerase 1; experiment: Inhibition of human PARP1 at 1 uM by scintillation proximity assay
[15] = Inhibition of Tankyrase at 1 uM

T1 sequence (P09874 whole entry): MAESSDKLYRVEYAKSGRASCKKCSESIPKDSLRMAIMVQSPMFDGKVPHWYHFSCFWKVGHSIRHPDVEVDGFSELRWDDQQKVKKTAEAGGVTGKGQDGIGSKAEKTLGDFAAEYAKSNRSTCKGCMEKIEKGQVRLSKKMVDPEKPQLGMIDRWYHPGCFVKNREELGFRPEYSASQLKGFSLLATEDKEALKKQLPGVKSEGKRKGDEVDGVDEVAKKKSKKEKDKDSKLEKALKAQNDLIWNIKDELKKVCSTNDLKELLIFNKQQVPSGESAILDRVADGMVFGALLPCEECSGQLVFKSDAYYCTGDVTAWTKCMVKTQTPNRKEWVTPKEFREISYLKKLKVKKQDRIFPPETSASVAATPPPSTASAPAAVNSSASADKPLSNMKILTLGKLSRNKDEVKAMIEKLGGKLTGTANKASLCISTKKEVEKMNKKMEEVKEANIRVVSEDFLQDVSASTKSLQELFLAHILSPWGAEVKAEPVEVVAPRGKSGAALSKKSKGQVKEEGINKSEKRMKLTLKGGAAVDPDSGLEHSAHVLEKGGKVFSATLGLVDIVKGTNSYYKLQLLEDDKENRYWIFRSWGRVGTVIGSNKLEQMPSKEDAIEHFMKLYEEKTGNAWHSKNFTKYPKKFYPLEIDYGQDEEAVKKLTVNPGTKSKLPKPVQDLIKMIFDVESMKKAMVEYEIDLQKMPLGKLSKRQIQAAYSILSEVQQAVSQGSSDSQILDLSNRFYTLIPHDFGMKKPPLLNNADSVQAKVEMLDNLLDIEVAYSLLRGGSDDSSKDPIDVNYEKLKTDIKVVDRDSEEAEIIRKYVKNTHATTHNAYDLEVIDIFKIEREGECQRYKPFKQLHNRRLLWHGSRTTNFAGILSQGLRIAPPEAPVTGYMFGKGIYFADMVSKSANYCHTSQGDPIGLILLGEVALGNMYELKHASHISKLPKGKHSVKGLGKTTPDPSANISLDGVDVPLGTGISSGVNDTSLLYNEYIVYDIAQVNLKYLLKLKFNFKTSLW
T2 sequence (Q9UGN5 whole entry): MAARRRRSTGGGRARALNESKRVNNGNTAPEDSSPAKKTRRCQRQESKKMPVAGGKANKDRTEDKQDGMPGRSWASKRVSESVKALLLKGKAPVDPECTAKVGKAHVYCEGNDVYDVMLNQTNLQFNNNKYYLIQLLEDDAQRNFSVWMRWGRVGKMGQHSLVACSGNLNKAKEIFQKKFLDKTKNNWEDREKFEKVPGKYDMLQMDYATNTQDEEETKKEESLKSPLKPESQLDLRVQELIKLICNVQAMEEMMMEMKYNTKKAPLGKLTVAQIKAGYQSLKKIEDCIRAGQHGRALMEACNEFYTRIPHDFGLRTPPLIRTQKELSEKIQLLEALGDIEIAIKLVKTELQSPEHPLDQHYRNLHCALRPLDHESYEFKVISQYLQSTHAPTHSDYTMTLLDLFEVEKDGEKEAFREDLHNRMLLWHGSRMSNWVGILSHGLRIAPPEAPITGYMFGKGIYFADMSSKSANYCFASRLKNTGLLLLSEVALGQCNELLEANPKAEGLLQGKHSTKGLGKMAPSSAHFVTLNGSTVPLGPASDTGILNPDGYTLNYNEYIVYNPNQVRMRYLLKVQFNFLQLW
Protein mono-ADP-ribosyltransferase PARP4, sequence (Q9UKK3 whole entry): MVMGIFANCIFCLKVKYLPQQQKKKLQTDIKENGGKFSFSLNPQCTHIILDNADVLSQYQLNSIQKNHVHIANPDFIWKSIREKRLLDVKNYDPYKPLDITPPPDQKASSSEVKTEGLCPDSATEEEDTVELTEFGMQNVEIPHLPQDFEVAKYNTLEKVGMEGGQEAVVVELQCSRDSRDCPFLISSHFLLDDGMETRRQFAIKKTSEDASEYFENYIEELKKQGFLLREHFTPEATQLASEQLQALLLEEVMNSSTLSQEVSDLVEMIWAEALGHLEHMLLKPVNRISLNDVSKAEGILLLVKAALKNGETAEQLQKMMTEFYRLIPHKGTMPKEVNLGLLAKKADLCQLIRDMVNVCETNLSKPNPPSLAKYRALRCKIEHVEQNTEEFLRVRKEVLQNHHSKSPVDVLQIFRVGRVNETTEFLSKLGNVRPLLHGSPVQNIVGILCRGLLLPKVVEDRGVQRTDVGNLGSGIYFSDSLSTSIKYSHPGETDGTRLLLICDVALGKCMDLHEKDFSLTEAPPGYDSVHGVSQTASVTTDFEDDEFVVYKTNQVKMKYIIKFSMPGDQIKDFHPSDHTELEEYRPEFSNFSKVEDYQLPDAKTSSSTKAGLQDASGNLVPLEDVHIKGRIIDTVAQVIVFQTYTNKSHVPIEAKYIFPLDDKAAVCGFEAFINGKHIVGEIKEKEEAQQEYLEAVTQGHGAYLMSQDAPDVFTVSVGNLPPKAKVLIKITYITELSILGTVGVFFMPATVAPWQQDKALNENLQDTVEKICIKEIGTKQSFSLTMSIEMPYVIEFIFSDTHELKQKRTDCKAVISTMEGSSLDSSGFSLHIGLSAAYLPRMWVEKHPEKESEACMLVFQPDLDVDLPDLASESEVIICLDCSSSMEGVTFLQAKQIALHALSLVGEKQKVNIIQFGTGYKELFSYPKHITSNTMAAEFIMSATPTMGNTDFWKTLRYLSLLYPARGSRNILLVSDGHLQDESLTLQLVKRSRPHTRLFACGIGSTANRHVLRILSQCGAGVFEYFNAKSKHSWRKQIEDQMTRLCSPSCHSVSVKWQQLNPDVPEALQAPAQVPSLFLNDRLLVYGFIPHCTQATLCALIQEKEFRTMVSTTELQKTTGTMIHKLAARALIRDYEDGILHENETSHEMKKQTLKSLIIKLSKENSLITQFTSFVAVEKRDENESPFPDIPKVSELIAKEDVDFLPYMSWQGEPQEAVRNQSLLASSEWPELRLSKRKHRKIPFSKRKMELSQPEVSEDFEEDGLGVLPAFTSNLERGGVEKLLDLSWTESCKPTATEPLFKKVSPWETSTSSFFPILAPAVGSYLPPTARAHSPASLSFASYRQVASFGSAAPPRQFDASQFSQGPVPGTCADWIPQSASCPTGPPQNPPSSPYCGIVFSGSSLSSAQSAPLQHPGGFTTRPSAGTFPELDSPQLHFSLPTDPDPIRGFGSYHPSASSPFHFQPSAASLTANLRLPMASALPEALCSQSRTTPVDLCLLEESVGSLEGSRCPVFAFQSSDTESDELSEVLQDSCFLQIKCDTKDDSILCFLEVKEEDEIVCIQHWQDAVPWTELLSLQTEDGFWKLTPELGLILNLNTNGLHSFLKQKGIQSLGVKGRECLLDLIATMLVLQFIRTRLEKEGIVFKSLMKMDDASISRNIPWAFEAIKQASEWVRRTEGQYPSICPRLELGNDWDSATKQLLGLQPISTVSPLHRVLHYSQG
Voltage-gated inwardly rectifying potassium channel KCNH2, sequence (Q12809 whole entry): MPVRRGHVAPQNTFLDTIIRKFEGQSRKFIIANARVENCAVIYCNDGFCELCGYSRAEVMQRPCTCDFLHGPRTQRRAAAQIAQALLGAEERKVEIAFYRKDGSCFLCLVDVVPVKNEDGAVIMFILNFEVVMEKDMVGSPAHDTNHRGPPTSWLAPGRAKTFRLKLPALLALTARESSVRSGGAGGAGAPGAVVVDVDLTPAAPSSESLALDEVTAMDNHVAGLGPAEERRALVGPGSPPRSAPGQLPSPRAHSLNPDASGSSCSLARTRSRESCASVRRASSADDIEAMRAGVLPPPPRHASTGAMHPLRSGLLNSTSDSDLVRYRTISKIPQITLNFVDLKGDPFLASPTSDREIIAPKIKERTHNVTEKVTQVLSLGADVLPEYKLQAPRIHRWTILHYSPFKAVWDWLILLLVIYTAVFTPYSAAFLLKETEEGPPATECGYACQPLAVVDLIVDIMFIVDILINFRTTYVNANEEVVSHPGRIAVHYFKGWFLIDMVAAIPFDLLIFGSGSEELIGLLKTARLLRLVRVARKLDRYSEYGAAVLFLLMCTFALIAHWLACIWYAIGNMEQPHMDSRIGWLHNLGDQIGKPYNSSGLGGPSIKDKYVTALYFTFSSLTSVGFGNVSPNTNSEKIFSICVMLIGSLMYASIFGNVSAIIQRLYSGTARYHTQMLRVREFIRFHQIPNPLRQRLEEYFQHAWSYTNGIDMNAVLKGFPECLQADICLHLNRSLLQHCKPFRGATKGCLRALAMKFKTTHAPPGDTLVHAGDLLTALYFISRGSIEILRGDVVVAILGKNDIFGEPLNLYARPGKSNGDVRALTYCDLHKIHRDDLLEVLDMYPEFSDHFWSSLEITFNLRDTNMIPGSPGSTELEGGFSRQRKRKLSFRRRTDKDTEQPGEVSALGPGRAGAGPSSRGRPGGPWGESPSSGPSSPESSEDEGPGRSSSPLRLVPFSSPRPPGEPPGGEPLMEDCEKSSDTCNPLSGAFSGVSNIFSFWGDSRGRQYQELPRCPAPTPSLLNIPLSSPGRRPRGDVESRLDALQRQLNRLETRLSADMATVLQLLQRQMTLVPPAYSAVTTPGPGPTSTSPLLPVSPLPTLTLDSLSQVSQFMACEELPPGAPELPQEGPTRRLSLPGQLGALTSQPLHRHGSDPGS

Row | SMILES | IC50 [1] [nM] | EC50 [2] [nM] | other results
1 | O=C1NCC2c3c(cccc31)CCN2C(=O)c1cccc(C(=O)N2CCCNCC2)c1 (stereo not drawn) | 50 | – | –
2 | O=C1NCC2c3c(cccc31)CCN2C(=O)CN1CCC(c2ccccc2)CC1 (stereo not drawn) | 0.5 | 410 | –
3 | O=C1NCC2c3c(cccc31)CCN2C(=O)Cc1cccnc1 (stereo not drawn) | 1 | 360 | AUC [3]: 2.3 µM·h; IC50 [4]: 1 nM; Activity [5]: Not Active; microsomal CLint [6]: 3 µL/min/mg; Vd (Rattus norvegicus): 3 L/kg; bioavailability [7]: 51%; half-life [8]: 1.7 h; IC50 [9]: 440 nM; IC50 [10]: 50 nM; Activity [11]: Not Active; IC50 [12]: 3500 nM
4 | Cn1cc(CCC(=O)N2CCc3cccc4c3C2CNC4=O)cn1 (stereo not drawn) | 14 | 420 | –
5 | O=C1NCC2c3c(cccc31)CCN2C(=O)OCc1ccccc1 (stereo not drawn) | 14 | 130 | –
6 | O=C1NCC2c3c(cccc31)CCN2C(=O)Cc1ccc(Br)cc1 (stereo not drawn) | 7 | 200 | –
7 | Cc1c(CC(=O)N2CCc3cccc4c3C2CNC4=O)sc2ccccc12 (stereo not drawn) | 13 | 1300 | –
8 | COc1ccccc1CC(=O)N1CCc2cccc3c2C1CNC3=O (stereo not drawn) | 27 | 1700 | –
9 | O=C1NCC2c3c(cccc31)CCN2C(=O)Cc1ccccn1 (stereo not drawn) | 13 | 230 | –
10 | O=C1NCC2c3c(cccc31)CCN2C(=O)Cc1ccccc1 (stereo not drawn) | 8 | 230 | –
11 | O=C(O)CCCC(=O)N1CCc2cccc3c2C1CNC3=O (stereo not drawn) | 15 | 5000 | –
12 | O=C1NCC2c3c(cccc31)CCN2C(=O)Cc1ccc(OCc2ccccc2)cc1 (stereo not drawn) | 16 | 580 | –
13 | O=C1NCC2c3c(cccc31)CCN2C(=O)Cc1ccncc1 (stereo not drawn) | 10 | 4600 | –
14 | N#Cc1ccc(CC(=O)N2CCc3cccc4c3C2CNC4=O)cc1 (stereo not drawn) | 9 | 200 | –
15 | O=C1NCC2c3c(cccc31)CCN2C(=O)Cc1ccc(Cl)cc1 (stereo not drawn) | 5 | 650 | –
16 | O=C1NCC2c3c(cccc31)CCN2C(=O)c1ccc(C(=O)N2CCCNCC2)cc1 (stereo not drawn) | 130 | – | –
17 | O=C1NCC2c3c(cccc31)CCN2Cc1ccccc1 (stereo not drawn) | 190 | 5200 | –
18 | O=C1NCC2c3c(cccc31)CCN2C(=O)c1ccccc1Cl (stereo not drawn) | 35 | – | –
19 | O=C1NCC2c3c(cccc31)CCN2C(=O)Cc1cccc(Cl)c1 (stereo not drawn) | 5 | 1100 | –
20 | O=C1NCC2c3c(cccc31)CCN2C(=O)C1CNC1 (stereo not drawn) | 1 | 660 | –
21 | Nc1cccc2c1CCNC2=O | 0.5 | – | –
22 | O=C1NCC2c3c(cccc31)CCN2C(=O)[C@@H]1CCCN1 (stereo partly drawn) | 4 | 180 | –
23 | O=C1NCC2c3c(cccc31)CCN2S(=O)(=O)Cc1ccccc1 (stereo not drawn) | 83 | 2700 | –

Row | SMILES | IC50 [1] [nM] | EC50 [2] [nM] | other results
24 | COc1ccc(CC(=O)N2CCc3cccc4c3C2CNC4=O)cc1 (stereo not drawn) | 6 | 160 | –
25 | CN1CCN(CC(=O)N2CCc3cccc4c3C2CNC4=O)CC1 (stereo not drawn) | 97 | 3500 | –
26 | O=C1NCC2c3c(cccc31)CCN2C(=O)c1ccccc1 (stereo not drawn) | 4 | 840 | –
27 | O=C1NCC2c3c(cccc31)CCN2C(=O)CN1CCN(c2ccccc2)CC1 (stereo not drawn) | 11 | 440 | –
28 | O=C1NCC2c3c(cccc31)CCN2C(=O)NCc1ccccc1 (stereo not drawn) | 12 | 690 | –
29 | CCN(CC)Cc1ccc(C(=O)N2CCc3cccc4c3C2CNC4=O)cc1 (stereo not drawn) | 13 | 310 | –
30 | O=C1NCC2c3c(cccc31)CCN2C(=O)C1CCNC1 (stereo not drawn) | 1 | 3200 | –
31 | O=C1NCC2c3c(cccc31)CCN2C(=O)CCc1cnccn1 (stereo not drawn) | 6 | 330 | IC50 [4]: 1 nM; Activity [5]: Not Active; microsomal CLint [6]: 24 µL/min/mg; Vd (Rattus norvegicus): 2 L/kg; half-life [8]: 1.2 h; IC50 [9]: 660 nM; IC50 [10]: 70 nM; Activity [11]: Not Active; IC50 [12]: 2000 nM
32 | O=C1NCC2c3c(cccc31)CCN2C(=O)CCn1cnc2ccccc21 (stereo not drawn) | 1 | 1600 | –
33 | COc1cccc(CC(=O)N2CCc3cccc4c3C2CNC4=O)c1 (stereo not drawn) | 5 | 1200 | –
34 | O=C1NCC2c3c(cccc31)CCN2C(=O)CCc1ccccc1 (stereo not drawn) | 4 | 350 | –
35 | O=C1NCC2c3c(cccc31)CCN2C(=O)C1CCCC1 (stereo not drawn) | 11 | 550 | –
36 | O=C1CC2NCCc3cccc(c32)N1 (stereo not drawn) | – | – | inhibition [13]: inactive; inhibition [14]: inactive
37 | O=C1NCC2c3c(cccc31)CCN2C(=O)c1ccc(Cl)cc1 (stereo not drawn) | 7 | 260 | –
38 | O=C1NCC2c3c(cccc31)CCN2C(=O)Oc1ccccc1 (stereo not drawn) | 9 | 1400 | –
39 | CN(C)C(=O)CCC(=O)N1CCc2cccc3c2C1CNC3=O (stereo not drawn) | 9 | 2800 | –
40 | Cc1csc(CC(=O)N2CCc3cccc4c3C2CNC4=O)n1 (stereo not drawn) | 6 | 2900 | –
41 | O=C1NCC2c3c(cccc31)CCN2C(=O)Nc1ccccc1 (stereo not drawn) | 11 | 1100 | –
42 | O=C1NCC2c3c(cccc31)CCN2C(=O)CN1CCCCC1 (stereo not drawn) | 6 | 280 | microsomal CLint [6]: 18 µL/min/mg
43 | CC(=O)N1CCC[C@H]1C(=O)N1CCc2cccc3c2C1CNC3=O (stereo partly drawn) | 14 | 2800 | –
44 | O=C1NCC2c3c(cccc31)CCN2C(=O)c1cccc(Cl)c1 (stereo not drawn) | 37 | – | –
45 | O=C1NCC2c3c(cccc31)CCN2C(=O)Cc1ccccc1Cl (stereo not drawn) | 16 | 900 | –
46 | O=C1NCC2NCCc3cccc1c32 (stereo not drawn) | 140 | – | inhibition [15]: 11%
